Measured values: ChEMBL document CHEMBL1155477, “Benzothiophene containing Rho kinase inhibitors: Efficacy in an animal model of glaucoma” (Bioorg Med Chem Lett, 2010)
In brackets after ≈: the same amount, converted by molar mass. Activity calls are given as the source filed them. The rule behind the calls is not given here.

Columns and labels:
[1] = target: T1, Rho-associated protein kinase 1 (Homo sapiens, UniProt Q13464); assay: Inhibition of ROCK1 assessed as ATP cunsumption
Target sequence in this assay (Q13464 whole entry): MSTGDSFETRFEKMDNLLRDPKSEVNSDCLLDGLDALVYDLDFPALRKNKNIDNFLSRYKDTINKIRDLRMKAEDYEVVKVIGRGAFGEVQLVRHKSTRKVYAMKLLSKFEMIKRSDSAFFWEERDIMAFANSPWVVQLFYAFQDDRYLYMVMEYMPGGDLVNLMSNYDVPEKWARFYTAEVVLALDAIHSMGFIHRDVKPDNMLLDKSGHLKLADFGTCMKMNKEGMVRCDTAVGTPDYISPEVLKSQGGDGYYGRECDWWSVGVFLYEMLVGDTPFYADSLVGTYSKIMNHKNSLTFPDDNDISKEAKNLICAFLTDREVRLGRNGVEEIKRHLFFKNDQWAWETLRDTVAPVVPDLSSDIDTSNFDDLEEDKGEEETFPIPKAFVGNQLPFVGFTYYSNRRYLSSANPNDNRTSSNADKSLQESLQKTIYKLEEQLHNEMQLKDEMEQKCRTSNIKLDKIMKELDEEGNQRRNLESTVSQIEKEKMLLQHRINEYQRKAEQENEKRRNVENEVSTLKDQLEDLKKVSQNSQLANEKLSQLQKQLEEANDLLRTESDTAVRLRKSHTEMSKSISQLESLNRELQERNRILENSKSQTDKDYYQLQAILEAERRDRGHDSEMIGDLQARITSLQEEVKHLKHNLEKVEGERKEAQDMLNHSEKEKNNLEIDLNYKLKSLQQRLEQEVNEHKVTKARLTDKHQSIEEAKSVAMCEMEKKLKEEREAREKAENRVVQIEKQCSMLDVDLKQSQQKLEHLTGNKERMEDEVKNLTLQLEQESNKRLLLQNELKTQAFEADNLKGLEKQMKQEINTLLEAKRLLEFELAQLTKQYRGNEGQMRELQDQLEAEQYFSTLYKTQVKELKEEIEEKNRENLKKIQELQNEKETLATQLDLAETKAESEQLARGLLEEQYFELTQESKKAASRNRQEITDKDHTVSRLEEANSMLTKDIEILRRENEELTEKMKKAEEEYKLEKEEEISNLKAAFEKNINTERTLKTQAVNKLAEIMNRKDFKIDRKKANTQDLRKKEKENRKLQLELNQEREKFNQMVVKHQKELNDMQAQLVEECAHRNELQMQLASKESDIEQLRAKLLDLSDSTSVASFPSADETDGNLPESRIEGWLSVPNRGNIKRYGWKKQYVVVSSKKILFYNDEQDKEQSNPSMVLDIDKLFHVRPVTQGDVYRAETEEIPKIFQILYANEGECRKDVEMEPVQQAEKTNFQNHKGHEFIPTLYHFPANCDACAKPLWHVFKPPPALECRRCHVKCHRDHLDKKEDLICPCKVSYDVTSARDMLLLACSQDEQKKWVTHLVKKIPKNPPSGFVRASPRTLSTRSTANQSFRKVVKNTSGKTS

[2] = target: T1, Rho-associated protein kinase 1; assay: Inhibition of ROCK1 assessed as ATP cunsumption relative to control
Method in brief: (§1)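 ROCK1 enzyme reaction in 20 mM Tris-HCl pH 7.5, 10 mM MgCl2, 0.4 mM CaCl2, 0.15 mM EGTA, 0.1 mg/ml BSA. Compounds are run as an 11-point half-log series (final top 96 µM, 1% DMSO, 2–4 replicate wells) for 2 h at 30 °C. Readout is Easylite luminescence, normalized to DMSO and HMN-1152 controls. Values are means of ≥2 independent experiments.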
Target sequence in this assay (Q13464 2-1354 limits assumed): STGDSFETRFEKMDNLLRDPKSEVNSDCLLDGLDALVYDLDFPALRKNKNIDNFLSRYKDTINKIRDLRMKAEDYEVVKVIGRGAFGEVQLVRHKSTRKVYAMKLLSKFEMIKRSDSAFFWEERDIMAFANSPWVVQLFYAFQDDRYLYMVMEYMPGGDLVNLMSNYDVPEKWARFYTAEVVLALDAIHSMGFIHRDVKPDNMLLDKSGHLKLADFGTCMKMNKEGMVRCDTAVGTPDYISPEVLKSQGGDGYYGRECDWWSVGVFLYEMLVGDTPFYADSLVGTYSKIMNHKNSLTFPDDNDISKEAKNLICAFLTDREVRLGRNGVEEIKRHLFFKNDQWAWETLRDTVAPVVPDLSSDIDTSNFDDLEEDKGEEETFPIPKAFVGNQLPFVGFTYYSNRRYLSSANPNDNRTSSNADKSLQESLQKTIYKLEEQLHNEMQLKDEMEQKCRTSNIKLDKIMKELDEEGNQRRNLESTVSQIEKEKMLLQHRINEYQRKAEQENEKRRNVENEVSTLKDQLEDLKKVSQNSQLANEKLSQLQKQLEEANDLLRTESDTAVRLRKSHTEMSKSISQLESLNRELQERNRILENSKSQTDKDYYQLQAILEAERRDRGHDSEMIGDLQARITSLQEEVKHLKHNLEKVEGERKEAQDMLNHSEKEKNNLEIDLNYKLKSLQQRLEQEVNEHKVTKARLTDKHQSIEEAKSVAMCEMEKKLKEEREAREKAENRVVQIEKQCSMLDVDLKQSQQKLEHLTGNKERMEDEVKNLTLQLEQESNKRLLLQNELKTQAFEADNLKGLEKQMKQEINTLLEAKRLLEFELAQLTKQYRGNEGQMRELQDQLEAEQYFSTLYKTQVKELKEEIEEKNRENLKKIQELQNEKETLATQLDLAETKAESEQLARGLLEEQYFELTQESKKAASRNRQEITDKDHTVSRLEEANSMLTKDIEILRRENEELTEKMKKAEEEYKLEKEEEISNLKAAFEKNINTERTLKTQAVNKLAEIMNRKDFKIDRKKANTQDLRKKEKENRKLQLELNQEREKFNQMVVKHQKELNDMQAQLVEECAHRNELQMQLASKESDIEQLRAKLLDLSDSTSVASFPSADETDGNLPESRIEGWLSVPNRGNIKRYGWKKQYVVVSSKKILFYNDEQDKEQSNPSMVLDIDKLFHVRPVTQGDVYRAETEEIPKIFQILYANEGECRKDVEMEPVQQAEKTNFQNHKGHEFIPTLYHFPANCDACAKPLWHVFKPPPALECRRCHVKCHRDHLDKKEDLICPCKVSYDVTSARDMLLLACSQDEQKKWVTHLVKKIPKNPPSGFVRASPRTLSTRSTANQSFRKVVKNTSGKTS

[3] = target: T1, Rho-associated protein kinase 1; assay: Inhibition of ROCK1 in human GTM3 cells up to 10 uM by impedance assay; type: cell-based
Target sequence in this assay (Q13464 2-1354 limits assumed): as above

[4] = target: T1, Rho-associated protein kinase 1; assay: Inhibition of ROCK1 assessed as ATP cunsumption at 96 uM relative to control; method in brief: as §1
Target sequence in this assay (Q13464 2-1354 limits assumed): as above

[5] = target: Aurora kinase B (Homo sapiens) (UniProt Q96GD4); assay: Inhibition of aurora B at 10 uM
Sequence of Aurora kinase B (Homo sapiens) (Q96GD4 whole entry): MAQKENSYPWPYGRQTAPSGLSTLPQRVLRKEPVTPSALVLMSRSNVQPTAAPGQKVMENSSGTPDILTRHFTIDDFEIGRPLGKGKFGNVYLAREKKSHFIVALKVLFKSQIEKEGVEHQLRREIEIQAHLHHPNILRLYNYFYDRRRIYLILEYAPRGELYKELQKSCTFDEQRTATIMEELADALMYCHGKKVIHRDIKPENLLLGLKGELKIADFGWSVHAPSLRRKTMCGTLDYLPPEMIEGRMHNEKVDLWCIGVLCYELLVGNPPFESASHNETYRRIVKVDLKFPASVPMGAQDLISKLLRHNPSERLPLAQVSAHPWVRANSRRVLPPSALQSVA
Method in brief: (§2)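 Single-concentration screen at 10 µM in functional assays of a commercial kinase panel; percent inhibition reported when at least 50%.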

[6] = Aqueous solubility of the compound; type: physicochemical; conditions: water (aqueous)
[7] = Inhibition of PKA at 10 uM
[8] = target: Ribosomal protein S6 kinase alpha-5 (Homo sapiens) (UniProt O75582); assay: Inhibition of MSK1 at 10 uM; method in brief: as §2
Sequence of Ribosomal protein S6 kinase alpha-5 (Homo sapiens) (O75582 whole entry, looked up): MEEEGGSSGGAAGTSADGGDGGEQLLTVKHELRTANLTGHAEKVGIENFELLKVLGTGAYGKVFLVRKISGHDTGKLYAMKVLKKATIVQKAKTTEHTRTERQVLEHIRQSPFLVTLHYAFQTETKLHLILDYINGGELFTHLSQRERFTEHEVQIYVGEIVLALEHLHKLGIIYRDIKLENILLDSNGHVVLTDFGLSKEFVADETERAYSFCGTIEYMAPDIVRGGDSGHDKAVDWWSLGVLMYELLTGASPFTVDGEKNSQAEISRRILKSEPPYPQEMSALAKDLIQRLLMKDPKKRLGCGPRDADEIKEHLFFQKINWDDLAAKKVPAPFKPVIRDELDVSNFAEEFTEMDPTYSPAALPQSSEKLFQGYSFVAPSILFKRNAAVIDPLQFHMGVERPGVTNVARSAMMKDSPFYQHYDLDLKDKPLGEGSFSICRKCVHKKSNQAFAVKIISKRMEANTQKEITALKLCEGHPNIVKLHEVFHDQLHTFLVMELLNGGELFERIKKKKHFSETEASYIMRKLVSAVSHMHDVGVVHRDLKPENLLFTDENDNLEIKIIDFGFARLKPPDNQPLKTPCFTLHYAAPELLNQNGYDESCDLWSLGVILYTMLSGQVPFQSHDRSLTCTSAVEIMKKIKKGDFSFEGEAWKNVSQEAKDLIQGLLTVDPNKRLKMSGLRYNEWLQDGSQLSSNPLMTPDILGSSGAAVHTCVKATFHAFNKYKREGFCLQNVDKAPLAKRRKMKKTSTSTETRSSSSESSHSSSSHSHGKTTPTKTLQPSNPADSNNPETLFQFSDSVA

[9] = target: T2, Serine/threonine-protein kinase Sgk1 (Homo sapiens) (UniProt O00141); assay: Inhibition of SGk1 at 10 uM; method in brief: as §2
T2 sequence (whole entry): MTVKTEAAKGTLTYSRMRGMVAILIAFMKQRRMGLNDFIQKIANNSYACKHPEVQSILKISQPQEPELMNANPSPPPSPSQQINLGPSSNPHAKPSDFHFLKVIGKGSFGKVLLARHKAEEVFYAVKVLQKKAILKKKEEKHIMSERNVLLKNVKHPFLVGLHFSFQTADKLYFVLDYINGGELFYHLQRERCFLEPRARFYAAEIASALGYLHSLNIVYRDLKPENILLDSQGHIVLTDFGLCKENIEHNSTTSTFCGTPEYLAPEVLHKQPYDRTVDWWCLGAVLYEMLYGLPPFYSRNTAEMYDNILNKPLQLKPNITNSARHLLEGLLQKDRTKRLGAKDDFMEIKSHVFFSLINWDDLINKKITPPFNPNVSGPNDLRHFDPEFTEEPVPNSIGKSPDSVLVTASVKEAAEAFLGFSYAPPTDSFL

[10] = target: Serine/threonine-protein kinase N1 (Homo sapiens) (UniProt Q16512); assay: Inhibition of PKN1 at 10 uM; method in brief: as §2
Sequence of Serine/threonine-protein kinase N1 (Homo sapiens) (Q16512 2-942 limits assumed): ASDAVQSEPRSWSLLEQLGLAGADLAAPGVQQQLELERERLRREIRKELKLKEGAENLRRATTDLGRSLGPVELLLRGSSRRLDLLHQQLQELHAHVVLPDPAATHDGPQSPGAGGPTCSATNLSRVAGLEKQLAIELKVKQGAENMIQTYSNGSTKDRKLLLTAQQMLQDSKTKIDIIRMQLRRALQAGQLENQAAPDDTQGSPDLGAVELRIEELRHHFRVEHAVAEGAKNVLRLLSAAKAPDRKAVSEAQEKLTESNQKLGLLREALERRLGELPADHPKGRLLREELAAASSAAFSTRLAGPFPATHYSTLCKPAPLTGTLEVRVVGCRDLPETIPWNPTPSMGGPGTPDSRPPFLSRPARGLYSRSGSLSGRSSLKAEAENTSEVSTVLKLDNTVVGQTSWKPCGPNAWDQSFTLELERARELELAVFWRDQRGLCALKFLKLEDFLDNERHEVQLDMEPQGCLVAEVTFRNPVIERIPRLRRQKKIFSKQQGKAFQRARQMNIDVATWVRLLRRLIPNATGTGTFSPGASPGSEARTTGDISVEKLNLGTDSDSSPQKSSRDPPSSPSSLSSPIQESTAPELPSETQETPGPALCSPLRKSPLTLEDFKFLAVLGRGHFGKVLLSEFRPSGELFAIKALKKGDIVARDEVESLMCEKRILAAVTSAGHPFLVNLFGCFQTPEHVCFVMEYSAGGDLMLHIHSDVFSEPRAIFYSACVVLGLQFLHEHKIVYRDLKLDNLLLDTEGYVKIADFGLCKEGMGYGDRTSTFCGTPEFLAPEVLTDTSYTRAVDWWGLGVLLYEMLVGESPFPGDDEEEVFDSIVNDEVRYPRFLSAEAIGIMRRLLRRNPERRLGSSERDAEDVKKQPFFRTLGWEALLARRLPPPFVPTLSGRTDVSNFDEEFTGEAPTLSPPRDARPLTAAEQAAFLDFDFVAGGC

[11] = target: Ribosomal protein S6 kinase beta-1 (Homo sapiens) (UniProt P23443); assay: Inhibition of p70S6K at 10 uM; method in brief: as §2
Cynomolgus monkey [12] = assay: Reduction of intraocular pressure in laser-induced ocular hypertensive cynomolgus monkey at 250 ug/eye after 1 hr; type: functional, Macaca fascicularis; parameters: scale not given: the % may be the effect or the level left
Cynomolgus monkey [13] = assay: Reduction of intraocular pressure in laser-induced ocular hypertensive cynomolgus monkey at 250 ug/eye after 6 hrs; type: functional, Macaca fascicularis; parameters: scale not given: the % may be the effect or the level left
Cynomolgus monkey [14] = assay: Reduction of intraocular pressure in ocular hypertensive cynomolgus monkey at 250 ug/eye after 6 hrs; type: functional, Macaca fascicularis; parameters: scale not given: the % may be the effect or the level left
Cynomolgus monkey [15] = assay: Reduction of intraocular pressure in ocular hypertensive cynomolgus monkey at 250 ug/eye after 3 hrs; type: functional, Macaca fascicularis; parameters: scale not given: the % may be the effect or the level left
Cynomolgus monkey [16] = assay: Reduction of intraocular pressure in ocular hypertensive cynomolgus monkey at 250 ug/eye after 1 hr; type: functional, Macaca fascicularis; parameters: scale not given: the % may be the effect or the level left
Cynomolgus monkey [17] = assay: Reduction of intraocular pressure in laser-induced ocular hypertensive cynomolgus monkey at 250 ug/eye after 3 hrs; type: functional, Macaca fascicularis; parameters: scale not given: the % may be the effect or the level left
[18] = target: T1, Rho-associated protein kinase 1; assay: Inhibition of ROCK1 assessed as ATP cunsumption at 96 uM; method in brief: as §1
Target sequence in this assay (Q13464 2-1354 limits assumed): as the sequence (Q13464 2-1354 limits assumed) above

GTM3 [19] = assay: Change in cellular morphology of human GTM3 cells assessed as decrease in vinculin staining density by immunofluorescence relative to control; type: functional, cell-based
Method in brief: (§3)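 GTM-3 cells plated on glass coverslips one day before use, exposed to compound or DMSO control for 3 h, fixed in 2% paraformaldehyde in PBS 10 min at rt, then indirect immunofluorescence with anti-vinculin mAb and Alexa-488 anti-mouse F(ab')2 secondary; vinculin staining density and intensity compared with DMSO-treated cells.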

GTM3 [20] = assay: Change in cellular morphology of human GTM3 cells assessed as decrease in vinculin staining intensity by immunofluorescence relative to control; type: functional, cell-based; method in brief: as §3
[21] = Cytotoxicity against human GTM3 cells up to 30 uM after 24 hrs; type: cell-based; conditions: gtm3, 24 h

Cc1c(-c2ccnc(N)n2)sc2ccccc12
IC50 [1]: 2900 nM

Cc1c(-c2ccnc(N)c2)sc2ccc(Cl)cc12
Emax [2]: 44%
IC50 [1]: 8300 nM
inhibition [3]: inactive

COc1ccccc1Cc1ccc2sc(-c3ccnc(N)n3)c(C)c2c1
IC50 [1]: 9700 nM

Cc1c(-c2ccnc(N)n2)sc2ccc(C(C)N)cc12 (racemic)
IC50 [1]: 400 nM

Cc1c(-c2ccnc(N)n2)sc2ccc(-c3ccccc3)cc12
IC50 [1]: 4200 nM
Emax [4]: 35%

Cc1c(-c2ccnc(N)n2)sc2ccc(Cl)cc12
IC50 [1]: 1500 nM
inhibition [3]: inactive

Cc1cccc(C(N)c2ccc3sc(-c4ccnc(N)n4)c(C)c3c2)c1 (racemic)
Emax [2]: 67%
IC50 [1]: 50 nM

Cc1c(-c2c[nH]c3ncccc23)sc2ccc(Cl)cc12
IC50 [1]: > 10000 nM
inhibition [3]: inactive

Cc1c(-c2ccnc3[nH]ccc23)sc2ccc(Cl)cc12
IC50 [1]: 7100 nM
inhibition [3]: inactive

Cc1c(-c2ccnc(N)n2)sc2ccc(Cc3cccc(O)c3)cc12
inhibition [5]: 82%
solubility [6]: 10 µM (≈ 3.47 µg/mL)
IC50 [1]: 20 nM
inhibition [7]: 67%
inhibition [8]: 94%
inhibition [9]: 61%
inhibition [10]: 53%
inhibition [11]: 55%

Cc1c(-c2ccncc2)sc2ccc(Cl)cc12
IC50 [1]: 28000 nM
inhibition [3]: inactive

CCCC(N)c1ccc2sc(-c3ccnc(N)n3)c(C)c2c1 (racemic)
Activity (Cynomolgus monkey [12]): -19.6%
Activity (Cynomolgus monkey [13]): -26%
IC50 [1]: 20 nM
Activity (Cynomolgus monkey [14]): -12%
Activity (Cynomolgus monkey [15]): -13.9%
Activity (Cynomolgus monkey [16]): -20%
Activity (Cynomolgus monkey [17]): -24.1%

COc1ccc(C(N)c2ccc3sc(-c4ccnc(N)n4)c(C)c3c2)cc1 (racemic)
Emax [2]: 56%
IC50 [1]: 90 nM

Cc1c(-c2ccnc(N)n2)sc2ccc(C(N)CC(C)C)cc12 (racemic)
IC50 [1]: 30 nM

Cc1c(-c2ccnc(N)n2)sc2ccc(Cc3cccc(C(=O)O)c3)cc12
IC50 [1]: 60 nM

Cc1c(-c2ccnc(N)n2)sc2ccc(CN)cc12
IC50 [1]: 2200 nM

O=S(=O)(c1cccc2c(I)cccc12)N1CCCNCC1
IC50 [1]: 38000 nM

Cc1c(-c2ccnc(N)n2)sc2ccc(C(N)c3ccccc3)cc12 (racemic)
IC50 [1]: 20 nM

Cc1c(-c2ccnc(N(C)C)n2)sc2ccc(Cl)cc12
IC50 [1]: > 100000 nM
inhibition [3]: inactive
Activity [18]: inactive

CNc1nccc(-c2sc3ccc(Cl)cc3c2C)n1
Emax [2]: 17%
IC50 [1]: 1200 nM
inhibition [3]: inactive

Cc1cncc2cccc(S(=O)(=O)N3CCCNCC3C)c12 (stereo not drawn)
Activity (GTM3 [19]): Active
Activity (GTM3 [20]): Active

Cc1c(-c2ccnc(N)n2)sc2ccc(Cc3ccccc3)cc12
IC50 [1]: 580 nM

COc1cccc(Cc2ccc3sc(-c4ccnc(N)n4)c(C)c3c2)c1
solubility [6]: 40 µM (≈ 14.5 µg/mL)
IC50 [1]: 230 nM

C[C@@H](N)c1ccc(C(=O)Nc2ccnc3[nH]ccc23)cc1 [Y-39983]
Activity [21]: Non-toxic

COC(=O)c1cccc(Cc2ccc3sc(-c4ccnc(N)n4)c(C)c3c2)c1
IC50 [1]: 10000 nM

COc1ccc(Cc2ccc3sc(-c4ccnc(N)n4)c(C)c3c2)cc1
IC50 [1]: 7200 nM

Cc1c(-c2cc(N)ncn2)sc2ccc(Cl)cc12
IC50 [1]: 13000 nM
inhibition [3]: inactive

CCC(N)c1ccc2sc(-c3ccnc(N)n3)c(C)c2c1 (racemic)
IC50 [1]: 140 nM

Cc1c(-c2ccnc(N)n2)sc2ccc(C(N)C(C)C)cc12 (racemic)
IC50 [1]: 60 nM

Cc1c(-c2ccnc(N)n2)sc2ccc(C(N)c3cccc(Cl)c3)cc12 (racemic)
IC50 [1]: 30 nM

COc1cccc(C(N)c2ccc3sc(-c4ccnc(N)n4)c(C)c3c2)c1 (racemic)
Emax [2]: 46%
IC50 [1]: 20 nM

Cc1c(-c2ccnc(N)n2)sc2ccc(Nc3cccc(O)c3)cc12
solubility [6]: 30 µM (≈ 10.5 µg/mL)

Cc1c(-c2ccnc(N)n2)sc2ccc(Cc3cccc(C(F)(F)F)c3)cc12
IC50 [1]: 8600 nM
